Data set [1] concerns Enterobacter cloacae. In words: Inhibition of RND efflux pump in Enterobacter cloacae isolate 117029 assessed as potentiation of minocycline-induced antibacterial activity at 8 ug/ml after 18 to 24 hrs by microbroth dilution assay. The procedure, abridged: (§1)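 Checkerboard in MHB: antibiotic 2-fold diluted along one axis, test agent 2-fold diluted along the other. Overnight culture standardized to 0.5 McFarland in saline, diluted 1:50 in MHB, added to wells, incubated 37 °C for 18 h. MIC is the lowest concentration with no growth. FIC = MIC in combination / MIC alone; FIC index = sum of both FICs.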
On the technique in general: Dilution methods test growth across graded concentrations, often in twofold steps.

Data set [2] has as its system Pseudomonas aeruginosa. As to the kind of experiment: Antibacterial activity against Pseudomonas aeruginosa PAO1 after 18 to 24 hrs by microbroth dilution assay. Format: functional. An outline of the steps: as §1
Data set [3] concerns Klebsiella pneumoniae. In words: Inhibition of RND efflux pump in Klebsiella pneumoniae isolate 116381 assessed as potentiation of minocycline-induced antibacterial activity by measuring minocycline MIC at 8 ug/ml after 18 to 24 hrs by microbroth dilution assay (reference value: 128 ug/ml). The procedure, abridged: (§2)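 Absolute minocycline MIC taken from checkerboard broth dilution with a fixed 8 μg/mL adjuvant. Inoculum was a 0.5 McFarland saline suspension diluted 1:50 in MHB, incubated 37 °C for 18 h. MIC is the lowest concentration with no growth.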

The test system of data set [4] is Klebsiella pneumoniae. In words: Inhibition of RND efflux pump in Klebsiella pneumoniae isolate 116381 assessed as potentiation of minocycline-induced antibacterial activity at 8 ug/ml after 18 to 24 hrs by microbroth dilution assay. An outline of the steps: as §1
In data set [5] the test system is Enterobacter cloacae. In words: Inhibition of RND efflux pump in Enterobacter cloacae isolate 117029 assessed as potentiation of minocycline-induced antibacterial activity by measuring minocycline MIC at 8 ug/ml after 18 to 24 hrs by microbroth dilution assay (reference value: 128 to 256 ug/ml). An outline of the steps:
as §2

The subject of data set [6] is Klebsiella pneumoniae. As to the kind of experiment: Antibacterial activity against Klebsiella pneumoniae isolate 116381 after 18 to 24 hrs by microbroth dilution assay. Format: functional. The procedure, abridged: as §1
The subject of data set [7] is Pseudomonas aeruginosa PAO1. In words: Inhibition of RND efflux pump in Pseudomonas aeruginosa PAO1 assessed as potentiation of minocycline-induced antibacterial activity by measuring minocycline MIC at 8 ug/ml after 18 to 24 hrs by microbroth dilution assay (reference value: 8 ug/ml). An outline of the steps:
as §2

The nature of data set [8]: Toxicity in Galleria mellonella assessed as death at 100 mg/kg after 24 hrs relative to control. The following applies: in vivo, read-out: Activity. In kind it is organism-based.
Data set [9] has as its system Enterobacter cloacae. As to the kind of experiment: Antibacterial activity against Enterobacter cloacae isolate 117029 after 18 to 24 hrs by microbroth dilution assay. In kind it is functional. An outline of the steps:
as §1

The test system of data set [10] is Pseudomonas aeruginosa PAO1. In words: Inhibition of RND efflux pump in Pseudomonas aeruginosa PAO1 assessed as increase in tetracycline uptake at 13.6 ug/ml measured at 1 min interval for 30 mins by fluorescence assay. The procedure, abridged:
(§3)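 Tetracycline uptake assay in P. aeruginosa PAO1: enhancement of tetracycline fluorescence as it enters cells, monitored with compound present at several concentrations.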

For data set [11], the system named is Pseudomonas aeruginosa PAO1. As to the kind of experiment: Inhibition of RND efflux pump in Pseudomonas aeruginosa PAO1 assessed as potentiation of minocycline-induced antibacterial activity at 8 ug/ml after 18 to 24 hrs by checker board assay. The procedure, abridged:
as §1

Data set [12] has as its system Pseudomonas aeruginosa PAO1. In words: Inhibition of RND efflux pump in Pseudomonas aeruginosa PAO1 assessed as potentiation of minocycline-induced antibacterial activity by measuring fold reduction in minocycline MIC at 8 ug/ml after 18 to 24 hrs by microbroth dilution assay relative to minocycline alone. An outline of the steps: as §2
In data set [13] the test system is Pseudomonas aeruginosa PAO1. In words: Inhibition of RND efflux pump in Pseudomonas aeruginosa PAO1 assessed as potentiation of minocycline-induced antibacterial activity by measuring ratio of minocycline MIC after 25 serial passages to minocycline MIC at sub-MIC after 18 to 24 hrs by microbroth dilution assay.
The subject of data set [14] is Pseudomonas aeruginosa. In words: Antibacterial activity against Pseudomonas aeruginosa PAO1 assessed as ratio of MIC after 25 serial passages at sub-MIC to MIC after 1 passage by microbroth dilution assay. Format: functional.
For data set [15], the system named is Pseudomonas aeruginosa. In words: Antibacterial activity against XDR Pseudomonas aeruginosa isolate P262-101856 infected in Galleria mellonella assessed as protection against bacterial infection by measuring larval death at 75 mg/kg up to 24 hrs relative to control. Format: functional. An outline of the steps:
(§4)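 G. mellonella larvae infected with 1.0 × 10^5/mL CFU of XDR P. aeruginosa 101856. A single-dose injection of agent, alone or with minocycline, given 2 h post-infection. Survival scored up to 24 h. 15 larvae per experiment from different batches, two experiments per dosage (n = 30). Significance 0 vs 24 h at P ≤ 0.05.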

Data set [16] deals with Pseudomonas aeruginosa. As to the kind of experiment: Inhibition of RND efflux pump in XDR Pseudomonas aeruginosa isolate P262-101856 infected in Galleria mellonella assessed as potentiation of minocycline-induced antibacterial activity by measuring larval death rate at 75 mg/kg co-treated with 75 mg/kg minocycline measured after 24 hrs relative to control. In kind it is organism-based. Also noted: scale not given: the % may be the effect or the level left. The procedure, abridged: as §4

The subject of data set [17] is Pseudomonas aeruginosa. In words: Inhibition of RND efflux pump in XDR Pseudomonas aeruginosa isolate P262-101856 infected in Galleria mellonella assessed as potentiation of minocycline-induced antibacterial activity by measuring larval survival rate at 75 mg/kg co-treated with 75 mg/kg minocycline measured after 24 hrs relative to control. In kind it is organism-based. The procedure, abridged:
as §4

Data set [18] relates to Pseudomonas aeruginosa PAO1. As to the kind of experiment: Inhibition of RND efflux pump in Pseudomonas aeruginosa PAO1 assessed as increase in tetracycline uptake up to 5.7 ug/ml measured at 1 min interval for 30 mins by fluorescence assay.
Data set [19] relates to Pseudomonas aeruginosa. As to the kind of experiment: Induction of membrane destabilization in Pseudomonas aeruginosa PAO1 assessed as increase in tetracycline uptake at 5 ug/ml measured at 1 min interval for 30 mins by fluorescence assay. Format: functional.
For data set [20], the system named is Pseudomonas aeruginosa. As to the kind of experiment: Induction of outer membrane permeabilization in Pseudomonas aeruginosa PAO1 assessed as increase in tetracycline uptake at 29 ug/ml measured at 1 min interval for 30 mins by fluorescence assay. Format: functional. An outline of the steps:
as §3

In data set [21] the test system is Pseudomonas aeruginosa. In words: Induction of cytoplasmic membrane depolarization in Pseudomonas aeruginosa PAO1 at 16 ug/ml by DiSC3(5) dye based fluorescence assay. Format: functional. The procedure, abridged:
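Cytoplasmic membrane depolarization in P. aeruginosa PAO1, monitored by DiSC3(5) fluorescence across a range of compound concentrations. Colistin served as positive control.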

Data set [22] has as its system Pseudomonas aeruginosa PAO1. In words: Inhibition of RND efflux pump in Pseudomonas aeruginosa PAO1 assessed as increase in tetracycline uptake up to 8.2 ug/ml measured at 1 min interval for 30 mins by fluorescence assay. An outline of the steps:
as §3

In brackets after ≈: the same amount, converted by molar mass. Activity calls are given as the source filed them. No cut-off for these calls is given here.

`NC[C@@H]1CN[C@@H](C(=O)N[C@H](CCc2ccccc2)C(=O)Nc2ccc3ccccc3c2)C1`: the fractional inhibitory concentration index (FICI) in the data set on Enterobacter cloacae [1] stood at 0.13; with Klebsiella pneumoniae [4] it was 0.06; in data set [11] it was 0.13. The MIC against Pseudomonas aeruginosa [2] came out at 256 µg/mL (≈ 595 µM); in the data set with Klebsiella pneumoniae [3] it was 4 µg/mL; in the data set with Enterobacter cloacae [5], 8 µg/mL; with Klebsiella pneumoniae [6] it was 256 µg/mL (≈ 595 µM); in [7], 1 µg/mL; in the data set on Enterobacter cloacae [9] it was 64 µg/mL (≈ 149 µM). Also, the mortality at 24 h in data set [8] is 80%. The inhibition result in data set [10] was “Active”. In addition, the fold change (FC) in data set [12] was 8. The Ratio in [13] worked out at 4.

As to `CN(C)c1ccc(O)c2c1C[C@H]1C[C@H]3[C@H](N(C)C)C(O)=C(C(N)=O)C(=O)[C@@]3(O)C(O)=C1C2=O` [MINOCYCLINE], the Ratio with Pseudomonas aeruginosa [14] came out at 16. For the same molecule, the Activity with Pseudomonas aeruginosa [15] is 100%.

Consider `NC[C@H]1O[C@H](O[C@H]2[C@H](OCCCCCCCCCCN3CCN(Cc4cccc5ccccc45)CC3)[C@@H](O[C@H]3O[C@H](CO)[C@@H](O)[C@H](N)[C@H]3O)[C@H](N)C[C@@H]2N)[C@H](N)C[C@@H]1O.O=C(O)C(F)(F)F.O=C(O)C(F)(F)F.O=C(O)C(F)(F)F.O=C(O)C(F)(F)F.O=C(O)C(F)(F)F.O=C(O)C(F)(F)F.O=C(O)C(F)(F)F`, for which the MIC is more than 512 µg/mL against Pseudomonas aeruginosa [2] and 1 µg/mL in data set [7]. Also, the fractional inhibitory concentration index (FICI) in data set [11] lay in the range of 0.125 to 0.14.

As for `Cl.Cl.Cl.Cl.Cl.Cl.Cl.NC[C@H]1O[C@H](O[C@H]2[C@H](OCCN3CCN(Cc4cccc5ccccc45)CC3)[C@@H](O[C@H]3O[C@H](CO)[C@@H](O)[C@H](N)[C@H]3O)[C@H](N)C[C@@H]2N)[C@H](N)C[C@@H]1O`, the MIC against Pseudomonas aeruginosa [2] came to 128 µg/mL; in data set [7] it was 4 µg/mL. In addition, the fractional inhibitory concentration index (FICI) in data set [11] turned out to be 0.53.

`c1ccc2c(CN3CCNCC3)cccc2c1`: the fractional inhibitory concentration index (FICI) with Enterobacter cloacae [1] is more than 0.5; in the data set on Klebsiella pneumoniae [4], 0.25 to 0.38; in data set [11] it was 1.02. Moreover, the MIC in the data set with Pseudomonas aeruginosa [2] is 512 µg/mL (≈ 2260 µM); in the data set with Klebsiella pneumoniae [3], 128 µg/mL; in the data set on Enterobacter cloacae [5], 128 µg/mL; against Klebsiella pneumoniae [6], more than 512 µg/mL; in data set [7], 8 µg/mL; with Enterobacter cloacae [9], more than 512 µg/mL. Further, the Activity in the data set on Pseudomonas aeruginosa [16] and with Pseudomonas aeruginosa [15] was 100% in each case. The Survival in the data set with Pseudomonas aeruginosa [17] came out at 0%. The inhibition result in data set [18] is “inactive”.

As to `N#CC(C#N)=NNc1cccc(Cl)c1`, the outcome in the data set on Pseudomonas aeruginosa [19] was Active.

Turning to Cetrimonium bromide, the fractional inhibitory concentration index (FICI) in data set [11] is 0.75.

As for `Cl.Cl.Cl.Cl.Cl.Cl.Cl.NC[C@H]1O[C@H](O[C@H]2[C@H](OCCCCCCN3CCN(Cc4cccc5ccccc45)CC3)[C@@H](O[C@H]3O[C@H](CO)[C@@H](O)[C@H](N)[C@H]3O)[C@H](N)C[C@@H]2N)[C@H](N)C[C@@H]1O`, the figures for the MIC (against Pseudomonas aeruginosa [2]; in data set [7]) were more than 512 µg/mL and 4 µg/mL, respectively. The fractional inhibitory concentration index (FICI) in data set [11] was in the range of 0.25 to 0.5.

As for `Cl.Cl.Cl.Cl.Cl.Cl.Cl.NC[C@H]1O[C@H](O[C@H]2[C@H](OCCCCN3CCN(Cc4cccc5ccccc45)CC3)[C@@H](O[C@H]3O[C@H](CO)[C@@H](O)[C@H](N)[C@H]3O)[C@H](N)C[C@@H]2N)[C@H](N)C[C@@H]1O`, the results for the MIC (against Pseudomonas aeruginosa [2]; in [7]) were 512 µg/mL and 4 µg/mL, respectively. Further, in data set [11], the fractional inhibitory concentration index (FICI) was 0.25 to 0.5.

Consider COLISTIN, for which, in the data set on Pseudomonas aeruginosa [14], the Ratio was more than 1024. Also, the result with Pseudomonas aeruginosa [20] and in the data set on Pseudomonas aeruginosa [21] was Active. Moreover, the fractional inhibitory concentration index (FICI) in data set [11] turned out to be 0.5.

With `Fc1ccc([C@@H]2CCNC[C@H]2COc2ccc3c(c2)OCO3)cc1` [PAROXETINE], the inhibition entry in [22] is “inactive”. For the same molecule, the fractional inhibitory concentration index (FICI) in the data set on Enterobacter cloacae [1] amounted to 0.5; in the data set on Klebsiella pneumoniae [4], 0.63; in [11], 1.02. Moreover, the MIC in the data set on Pseudomonas aeruginosa [2] stood at 512 µg/mL (≈ 1550 µM); in the data set with Klebsiella pneumoniae [3], 128 µg/mL; in the data set with Enterobacter cloacae [5], 64 µg/mL; in the data set with Klebsiella pneumoniae [6] it was 128 µg/mL (≈ 389 µM); in data set [7], 8 µg/mL; in the data set with Enterobacter cloacae [9], 64 µg/mL (≈ 194 µM). Also, the Activity in the data set on Pseudomonas aeruginosa [16] was 100%.

In the data set on Pseudomonas aeruginosa [2], `NC[C@H]1O[C@H](O[C@H]2[C@H](O)[C@@H](O[C@H]3O[C@H](CO)[C@@H](O)[C@H](N)[C@H]3O)[C@H](N)C[C@@H]2N)[C@H](N)C[C@@H]1O` [TOBRAMYCIN] came in with an MIC of 0.25 µg/mL (≈ 0.535 µM). Besides, the Ratio with Pseudomonas aeruginosa [14] stood at 256. Besides, the fractional inhibitory concentration index (FICI) in data set [11] came to 1.06.

Regarding `Cl.Cl.Cl.Cl.Cl.Cl.Cl.NC[C@H]1O[C@H](O[C@H]2[C@H](OCCCCCCCCN3CCN(Cc4cccc5ccccc45)CC3)[C@@H](O[C@H]3O[C@H](CO)[C@@H](O)[C@H](N)[C@H]3O)[C@H](N)C[C@@H]2N)[C@H](N)C[C@@H]1O`, the MIC was more than 512 µg/mL against Pseudomonas aeruginosa [2] and 2 µg/mL in data set [7]. For the same molecule, the fractional inhibitory concentration index (FICI) in [11] lay in the range of 0.125 to 0.25.

For the origin of these results see ChEMBL document CHEMBL4017460, “A Tobramycin Vector Enhances Synergy and Efficacy of Efflux Pump Inhibitors against Multidrug-Resistant Gram-Negative Bacteria” (J Med Chem, 2017).
